Assay outcomes (PubChem BioAssay)
Wnt bcat act: activates Wnt/beta-catenin signaling in a reporter cell assay | activator, plate reader | activation, % at 9.35 µM | 1.2% of 300,000 active | AID 743398; in the data active means activation above about 30%, passing the limit was not always enough; inconclusive means no clear call, values can overlap the other calls;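 further: 0% = neutral control wells and 100% = positive control wells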
esBAF inh: inhibitors of esBAF chromatin remodeling in mouse ES cells; Bmi1-luciferase knock-in reporter, 24 h; 100% = twice the neutral-well signal; reporter increase, % at 12.5 µM; 2% of 350,000 active; AID 602393; in the data active means activation above about 40%; inconclusive means no clear call, values can overlap the other calls;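 further: 0% = median of the plate's neutral control wells and 100% = double that signal; a rise in the Bmi1 reporter signal indicates esBAF inhibition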
Vif imaging: HIV Vif inhibition; AID 602346; inhibition, % at 7.49 µM; 0.35% of 340,000 active; HEK293T cells, Vif self-association by quenched fluorescence, imaging, 24 h; in the data active means inhibition above about 50%, passing the limit was not always enough; inconclusive means no clear call, values can overlap the other calls; inactive means below about 31%
MITF act: activators of MITF-driven TRPM1 promoter activity in SK-MEL-5 cells | SK-MEL-5 TRPM1-promoter luciferase, 24 h; % of positive control, neutral wells = 0 | activation, % at 12.5 µM | 0.75% of 300,000 active;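 active means mean activation of at least 80% with every replicate also reaching 80%; inconclusive means mean reaches 80% but some replicate falls short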;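 further: 0% = neutral control wells and 100% = parthenolide positive control wells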
XiGFP reactiv: X-chromosome reactivation activator; XiGFP mouse fibroblasts, % GFP-positive cells imaging, 3 d; cells co-treated with 5-aza-dC sensitizer; scaled so ellipticine positive control = 100%; activation, % at 7.58 µM; 0.055% of 360,000 active; AID 743238;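 active means mean normalized replicate activation at least 10% and every replicate at or above 10%; inconclusive means only one of the two criteria met; inactive means mean below 10% and not all replicates reach 10%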;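 further: 0% = median of on-plate neutral control wells and 100% = ellipticine 6 µM median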
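Assay system: SV40-immortalized XiGFP fibroblast cells, line 68-5-11; buffer or medium: DMEM plus 5-aza-dC sensitizer; compound: one concentration, pinned; timing: compounds 3 days, fix/stain 15 min at room temperature; benchmarks: positive control ellipticine, 6 µM final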
An asterisk follows results filed as active. Hits are enriched below; roughly 2.6% of the tested compounds scored in any of these assays.

Results for COc1ccc(NC(=O)c2cc(-c3ccco3)on2)cc1 ?
Wnt bcat act: 42*; Vif imaging: -11; MITF act: 92*; XiGFP reactiv: 5

Results for Cc1ccccc1C(=O)Nc1ccc(N2CCOCC2)nc1 ?
esBAF inh: 23; Vif imaging: 53*

What do the screens show for `COCC(=O)Nc1ccc2c(c1)[C@H]1C[C@@H](CC(=O)OC)O[C@H](CO)[C@H]1O2`?
esBAF inh: -2; XiGFP reactiv: 0

How did CC(=O)Nc1ccc2c(c1)C(=O)N(C)[C@H]1CC[C@H](CC(=O)Nc3cn(C)nc3C)O[C@@H]1CO2 do in these assays?
esBAF inh: 0; XiGFP reactiv: 0

What do the screens show for `C[C@@H]1CCCCO[C@@H](CN(C)Cc2ccc(C(F)(F)F)cc2)[C@@H](C)CN([C@@H](C)CO)C(=O)c2cc(NC(=O)CCCN(C)C)ccc2O1`?
esBAF inh: -11; XiGFP reactiv: -1

How did Cc1ccc(CNC(=O)C2CC(c3cccc([N+](=O)[O-])c3)=NO2)cc1 (stereo not drawn) do in these assays?
Wnt bcat act: 3; esBAF inh: 9; Vif imaging: -5; MITF act: 0; XiGFP reactiv: 0

How did C/C=C/c1ccc2c(c1)O[C@@H](CN(C)Cc1ccccn1)[C@@H](C)CN([C@H](C)CO)S2(=O)=O do in these assays?
esBAF inh: -3; XiGFP reactiv: 1

What do the screens show for `COc1ccc(C(C#N)=Cc2ccc(OC)c(OC)c2)cc1`?
Wnt bcat act: 2; esBAF inh: 68*; Vif imaging: 2; XiGFP reactiv: 0

How did CC(=O)Nc1ccc(C(=O)NNC(=O)c2ccc(Cl)cc2)cc1 do in these assays?
Wnt bcat act: -1; esBAF inh: -7; Vif imaging: 18; XiGFP reactiv: 0

What do the screens show for `C[C@H]1CN([C@@H](C)CO)C(=O)c2cc(C#CCc3ccccc3)cnc2O[C@@H]1CN(C)Cc1ccccc1`?
XiGFP reactiv: 0

What do the screens show for `CC(C)C(=O)Nc1cccc(C(=O)Nc2nnc(C(C)C)s2)c1`?
esBAF inh: 9; Vif imaging: -4; MITF act: 91*

What do the screens show for `O=C1C(=Cc2ccc(Br)o2)C(=O)c2ccccc21`?
esBAF inh: 64*; Vif imaging: -9; MITF act: 13

How did CCOc1ccc2nc(NCCNC(=O)Nc3ccccc3)c(C#N)cc2c1 do in these assays?
Wnt bcat act: -21; esBAF inh: 3; Vif imaging: 57*

Results for COc1cc(Nc2nc3ccccc3n3nnnc23)cc(OC)c1OC ?
Wnt bcat act: 4; esBAF inh: 2; Vif imaging: 50*; MITF act: 35; XiGFP reactiv: 0

Results for CN1C(=O)S/C(=C/c2ccc(OCc3cccc(C(=O)O)c3)cc2)C1=O ?
Wnt bcat act: 45*; esBAF inh: -25; Vif imaging: 13; MITF act: -18; XiGFP reactiv: 0

Results for CC1(C)CC(=O)C2=C(C1)Nc1ccccc1N(C(=O)C1CC1)C2c1ccco1 (stereo not drawn) ?
Wnt bcat act: 5; esBAF inh: -3; Vif imaging: 52*; MITF act: -6; XiGFP reactiv: 0

What do the screens show for `CCOC(=O)c1cc(OCC)c2c(ccc3ccccc32)n1`?
Wnt bcat act: 111*; esBAF inh: -10; Vif imaging: -3; XiGFP reactiv: 0

What do the screens show for `CCc1ccc2nc(N)sc2c1`?
Wnt bcat act: 1; Vif imaging: -2; MITF act: 57; XiGFP reactiv: 0

What do the screens show for `C[C@@H]1CN([C@H](C)CO)C(=O)c2cccc(NC(=O)c3ccncc3)c2O[C@H]1CN(C)S(=O)(=O)c1cccs1`?
esBAF inh: 6; XiGFP reactiv: 0

How did COc1ccc(NC(=O)c2ccc(-c3ccc(C(C)=O)cc3)o2)cn1 do in these assays?
Wnt bcat act: 10; esBAF inh: 45*; Vif imaging: 0; MITF act: 35; XiGFP reactiv: 0

What do the screens show for `CO[C@@H]1CN(C)C(=O)c2ccc(NC(=O)C3CC3)cc2OC[C@@H](C)N(C(=O)NC(C)C)C[C@H]1C`?
esBAF inh: -2; XiGFP reactiv: 0

Results for CCCC#Cc1cnc2c(c1)C(=O)N([C@@H](C)CO)C[C@H](C)[C@H](CN(C)C(=O)Nc1ccccc1F)O2 ?
esBAF inh: -4; XiGFP reactiv: 0

How did COc1ccc(/C=C2\CCn3c2nc2ccccc2c3=O)cc1OC do in these assays?
esBAF inh: 43*; Vif imaging: -1; MITF act: 94*
